In ChEMBL document CHEMBL4706642, “Discovery of a Potent Dual Inhibitor of Acetylcholinesterase and Butyrylcholinesterase with Antioxidant Activity that Alleviates Alzheimer-like Pathology in Old APP/PS1 Mice” (J Med Chem, 2021):
Active and inactive are the calls of the source.

How the values were obtained:
[1] = Antioxidant activity assessed as DPPH radical scavenging activity incubated for 30 mins under dark condition by UV-Vis spectrophotometric analysis; format: functional
[2] = Permeability of the compound in PBS/EtOH buffer (70:30) by PAMPA-BBB assay; format: ADME; conditions: read-out: permeability
In short: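 PAMPA-BBB permeability, reported as Pe in 10⁻⁶ cm s⁻¹, with CNS+ defined as Pe > 5.1. Mean ± SD of three experiments, each in triplicate.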

[3] = Selectivity index, ratio of IC50 for human serum BChE using butyrylthiocholineiodide as substrate to IC50 for recombinant human AChE using acetylthiocholine iodide as substrate
In short: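 Ellman spectrophotometric assay in 0.1 M phosphate buffer, pH 8.0, with 340 μM DTNB. Enzyme was 0.02 U/mL human recombinant AChE or human serum BChE. […] Then 550 μM ATCh or BTCh was added, and A412 was followed for 210 s. Non-enzymatic hydrolysis was corrected. IC50 came from a % inhibition vs log[I] regression. Selectivity = IC50 hBChE/IC50 hAChE. Mean ± SEM of ≥2 experiments, each in duplicate/triplicate.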

[4] = biological target: Beta-secretase 1 (Homo sapiens) (UniProt P56817); experiment: Inhibition of recombinant human BACE-1 at 1 uM using methoxycoumarin-Ser-Glu-Val-Asn-Leu-Asp-Ala-Glu-Phe-Lys-dinitrophenyl as substrate preincubated for 1 hr followed by substrate addition and measured after 15 mins by fluorescence based assay relative to control; conditions: time 75.0 min
[5] = biological target: Acetylcholinesterase (Homo sapiens, UniProt P22303); experiment: Inhibition of recombinant human AChE using acetylthiocholineiodide as substrate preincubated for 20 mins followed by substrate addition by Ellman's method
In short: (§1)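 Enzyme was 0.02 U/mL human recombinant AChE or human serum BChE. Non-enzymatic hydrolysis was corrected. IC50 came from a % inhibition vs log[I] regression. Selectivity = IC50 hBChE/IC50 hAChE. Mean ± SEM of ≥2 experiments, each in duplicate/triplicate.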

[6] = biological target: T1, Cholinesterase (Homo sapiens, UniProt P06276); experiment: Inhibition of human serum BChE using butyrylthiocholineiodide as substrate preincubated for 20 mins followed by substrate addition by Ellman's method; format: cell-free; in short: as §1
[7] = biological target: T1, Cholinesterase; experiment: Inhibition of human serum BChE at 100 uM using butyrylthiocholineiodide as substrate preincubated for 20 mins followed by substrate addition by Ellman's method relative to control; format: cell-free
[8] = biological target: Acetylcholinesterase (Electrophorus electricus) (UniProt O42275); experiment: Displacement of propidium iodide from PAS-region of electric eel AChE assessed as decrease in fluorescence intensity at 4 to 92 uM by spectrofluorimetric analysis relative to control; set-up: scale not given: the % may be the effect or the level left; conditions: dose 4-92 µM
In short: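 Back-titration fluorescence assay using electric eel AChE (type VI-S). Inhibitor was added in successive aliquots from a MeOH stock. Emission was read at 602 nm with excitation at 535 nm, after subtracting blanks. […] Three independent experiments.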

[9] = Drug concentration in wild type C57BL6 mouse brain at 2 mg/kg, ip thrice a week for 2 weeks observed after 4 hrs post last dose by HPLC/MS/MS analysis; conditions: in vivo
[10] = Drug concentration in wild type C57BL6 mouse plasma at 2 mg/kg, ip thrice a week for 2 weeks observed after 4 hrs post last dose by HPLC/MS/MS analysis; conditions: in vivo
[11] = biological target: Beta-secretase 1 (Homo sapiens) (UniProt P56817); experiment: Inhibition of recombinant human BACE-1 at 5 uM using methoxycoumarin-Ser-Glu-Val-Asn-Leu-Asp-Ala-Glu-Phe-Lys-dinitrophenyl as substrate preincubated for 1 hr followed by substrate addition and measured after 15 mins by fluorescence based assay relative to control; conditions: time 75.0 min

T1 sequence (P06276 whole entry): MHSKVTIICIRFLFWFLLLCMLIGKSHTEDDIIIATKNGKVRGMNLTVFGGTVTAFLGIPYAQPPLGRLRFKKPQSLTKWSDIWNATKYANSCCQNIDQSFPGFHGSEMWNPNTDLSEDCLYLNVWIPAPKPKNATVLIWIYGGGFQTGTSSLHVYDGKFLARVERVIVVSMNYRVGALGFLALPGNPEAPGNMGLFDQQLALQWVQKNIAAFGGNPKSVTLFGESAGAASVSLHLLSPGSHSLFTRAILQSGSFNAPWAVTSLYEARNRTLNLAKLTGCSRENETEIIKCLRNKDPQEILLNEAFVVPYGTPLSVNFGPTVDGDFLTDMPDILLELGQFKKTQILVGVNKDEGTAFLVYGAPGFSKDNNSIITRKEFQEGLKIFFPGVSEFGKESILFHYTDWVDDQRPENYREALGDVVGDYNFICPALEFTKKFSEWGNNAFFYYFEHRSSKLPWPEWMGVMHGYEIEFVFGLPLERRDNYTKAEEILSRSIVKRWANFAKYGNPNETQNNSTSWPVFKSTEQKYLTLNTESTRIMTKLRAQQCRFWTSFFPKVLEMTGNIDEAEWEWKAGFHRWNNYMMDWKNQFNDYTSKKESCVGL
Chain of Acetylcholinesterase (P22303 whole entry): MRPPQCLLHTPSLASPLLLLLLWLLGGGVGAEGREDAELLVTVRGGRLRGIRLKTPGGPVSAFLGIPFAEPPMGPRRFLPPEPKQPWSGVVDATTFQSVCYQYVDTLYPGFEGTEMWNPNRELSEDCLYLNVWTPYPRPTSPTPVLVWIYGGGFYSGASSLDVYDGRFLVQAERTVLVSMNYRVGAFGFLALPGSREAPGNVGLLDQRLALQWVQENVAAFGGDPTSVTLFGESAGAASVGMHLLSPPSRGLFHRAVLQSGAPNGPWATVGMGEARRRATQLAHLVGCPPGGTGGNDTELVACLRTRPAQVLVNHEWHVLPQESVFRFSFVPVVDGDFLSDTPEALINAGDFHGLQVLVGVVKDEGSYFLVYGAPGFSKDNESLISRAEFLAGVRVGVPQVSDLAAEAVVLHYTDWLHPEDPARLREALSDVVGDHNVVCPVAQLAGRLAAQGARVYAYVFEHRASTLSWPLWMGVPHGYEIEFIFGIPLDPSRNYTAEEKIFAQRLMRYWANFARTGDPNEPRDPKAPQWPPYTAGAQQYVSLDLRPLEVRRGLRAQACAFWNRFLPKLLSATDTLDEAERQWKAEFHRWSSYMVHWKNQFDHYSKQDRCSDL
Chain of Beta-secretase 1 (Homo sapiens) (P56817 whole entry): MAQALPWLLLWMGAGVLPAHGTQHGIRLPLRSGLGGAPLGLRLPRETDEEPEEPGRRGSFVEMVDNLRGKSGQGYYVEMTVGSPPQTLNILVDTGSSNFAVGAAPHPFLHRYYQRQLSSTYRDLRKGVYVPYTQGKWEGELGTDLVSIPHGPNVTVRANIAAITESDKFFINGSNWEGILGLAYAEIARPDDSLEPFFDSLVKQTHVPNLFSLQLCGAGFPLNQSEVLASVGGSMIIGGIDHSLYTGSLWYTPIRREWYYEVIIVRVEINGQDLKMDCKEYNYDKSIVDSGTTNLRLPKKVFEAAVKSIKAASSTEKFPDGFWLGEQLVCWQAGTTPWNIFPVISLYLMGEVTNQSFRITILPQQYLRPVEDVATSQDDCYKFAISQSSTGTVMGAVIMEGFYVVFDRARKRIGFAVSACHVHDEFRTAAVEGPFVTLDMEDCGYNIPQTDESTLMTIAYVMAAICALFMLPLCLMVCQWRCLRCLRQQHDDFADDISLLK
Chain of Acetylcholinesterase (Electrophorus electricus) (O42275 24-633 limits assumed): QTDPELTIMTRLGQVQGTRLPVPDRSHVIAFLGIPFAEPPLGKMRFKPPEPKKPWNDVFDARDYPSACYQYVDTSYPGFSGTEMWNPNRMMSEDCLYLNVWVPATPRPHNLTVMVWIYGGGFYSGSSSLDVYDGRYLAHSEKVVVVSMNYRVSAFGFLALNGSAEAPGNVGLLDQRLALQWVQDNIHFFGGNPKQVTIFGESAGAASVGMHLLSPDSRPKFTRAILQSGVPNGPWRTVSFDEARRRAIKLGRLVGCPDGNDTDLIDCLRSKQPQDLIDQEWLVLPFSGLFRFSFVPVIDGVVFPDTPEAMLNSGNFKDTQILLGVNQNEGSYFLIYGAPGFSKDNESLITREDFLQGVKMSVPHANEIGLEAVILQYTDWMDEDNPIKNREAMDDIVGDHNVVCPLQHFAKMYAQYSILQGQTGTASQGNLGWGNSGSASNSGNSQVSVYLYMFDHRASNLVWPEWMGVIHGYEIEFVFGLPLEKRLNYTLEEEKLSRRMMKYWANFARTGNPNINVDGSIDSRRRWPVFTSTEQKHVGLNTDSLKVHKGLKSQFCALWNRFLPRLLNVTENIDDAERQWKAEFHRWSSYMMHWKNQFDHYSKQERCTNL

SMILES	IC50 [1] [nM]	Papp [2] [×10⁻⁶ cm/s]	Ratio IC50 [3]	inhibition [4]	IC50 [5] [nM]	IC50 [6] [nM]	inhibition [7] [%]	Activity [8] [%]	concentration at 336 h [9] [ng/g]	concentration at 336 h [10] [ng/mL]	inhibition [11] [%]
COc1cc(CNC(=O)CCCC/C=C/CCCNc2c3c(nc4cc(Cl)ccc24)CC2C=C(C)CC3C2)ccc1O (stereo unspecified)	54600	22.3	9.4	21.6%	5.64	53.1					
COc1cc(CNC(=O)CCCC/C=C/C(C)C)ccc1O [CAPSAICIN]	50300	10.3		inactive	> 200000		20	11			
COc1cc(CNC(=O)c2ccc(CNc3c4c(nc5cc(Cl)ccc35)CC3C=C(C)CC4C3)cc2)ccc1O (stereo unspecified)	71400	14.3	11.6	inactive	24.9	290					
COc1cc(CNC(=O)CCCCCCCCNc2c3c(nc4cc(Cl)ccc24)CC2C=C(C)CC3C2)ccc1O (stereo unspecified)	64600	21.8	12.3	23.7%	2.94	36.1					
COc1cc(CNC(=O)CCCC/C=C/CNc2c3c(nc4cc(Cl)ccc24)CC2C=C(C)CC3C2)ccc1O (stereo unspecified)	31700	16.8	17.7	inactive	4.41	78.1					
COc1cc2c(cc1OC)C(=O)C(CC1CCN(Cc3ccccc3)CC1)C2 (stereo unspecified) [DONEPEZIL]									6130	6460	
COc1cc(CNC(=O)CCCCNc2c3c(nc4cc(Cl)ccc24)CC2C=C(C)CC3C2)ccc1O (stereo unspecified)	68500	11.5	9.5	55.6%	5.48	52.2					
COc1cc(CNC(=O)CCCCCCCNc2c3c(nc4cc(Cl)ccc24)CC2C=C(C)CC3C2)ccc1O (stereo unspecified)	70800	20.1	26.7	3.6%	1.94	51.8					
CC1=CC2Cc3nc4cc(Cl)ccc4c(N)c3C(C1)C2 (stereo unspecified)											14
COc1cc(CNC(=O)CCCCCNc2c3c(nc4cc(Cl)ccc24)CC2C=C(C)CC3C2)ccc1O (stereo unspecified)	62600	14.9	16.1	34.3%	4.35	70					
